Rpn11 inh – Rpn11 (PSMD14) deubiquitinase inhibitors, primary screen, biochemical, fluorescence polarization, uHTS | actives 0.59% (n = 360,000) | AID 588493, 2011 | human 26S proteasome, Ub4-pepOG fluorescence polarization; 20S core pre-blocked with epoxomicin | inhibition, % at 20 µM;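 active = inhibition at 20 µM, scaled to each plate's controls, above about 33%, limit read from the data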
Target sequence (O00487 whole entry, looked up): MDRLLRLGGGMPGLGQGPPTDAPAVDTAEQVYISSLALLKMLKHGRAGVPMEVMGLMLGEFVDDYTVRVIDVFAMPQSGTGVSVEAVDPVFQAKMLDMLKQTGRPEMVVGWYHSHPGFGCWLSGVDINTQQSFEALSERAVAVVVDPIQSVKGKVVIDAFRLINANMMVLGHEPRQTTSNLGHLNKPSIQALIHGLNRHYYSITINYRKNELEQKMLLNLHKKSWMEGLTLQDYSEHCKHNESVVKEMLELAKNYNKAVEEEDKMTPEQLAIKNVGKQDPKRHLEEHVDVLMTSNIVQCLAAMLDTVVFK
CSN deneddyl inh – inhibitors of CSN-mediated cullin deneddylation, primary screen, biochemical, fluorescence polarization, uHTS | COP9 signalosome complex subunit 5 (Homo sapiens), Q92905 | Purified CSN, SCF-Nedd8-OG deneddylation | inhibition, % at 12.5 µM | actives 0.38% (n = 360,000) | AID 651999, 2013;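 active = pattern-corrected inhibition above about 35%, with an unprinted fluorescence ratio check between 0.5 and 1.5, limit read from the data, passing the limit was not always enough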;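 also: 0% = enzyme with substrate and 100% = substrate without enzyme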
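Material: purified human Csn5 enzyme expressed in HEK293T cells / Medium: Tris buffer pH 7.5, NaCl, DTT, Tween-20, trehalose, ovalbumin / Compound dosing: 12.5 µM single point / Schedule: 90 min incubation of compound, enzyme and substrate at room temperature / Signal: fluorescence polarization of the substrate / Control set: no-enzyme wells high, enzyme-with-substrate wells low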
HNF4A DNA FP – change in binding of human HNF4A to DNA, primary screen, biochemical, fluorescence polarization, FITC-DNA | 1 h | actives 0.3% (n = 360,000) | Hepatocyte nuclear factor 4-alpha (Homo sapiens), P41235 | AID 1224865, 2016 | activity change, % at 10 µM; in the data active = activity change above about 30%, passing the limit was not always enough
TPT1 inh – Candida albicans TPT1 enzyme inhibitors, primary screen, biochemical, fluorescence polarization | AID 1962, 2009 | recombinant caTPT1, FP RNA substrate dephosphorylation | tRNA 2'-phosphotransferase TPT1 (Candida albicans SC5314) | actives 0.81% (n = 300,000) | inhibition, % at 5 µM;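 active = inhibition above the mean of all tested compounds plus 3 SD, set per screening campaign, cut at about 24% in these data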;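 also: plate controls were DMSO alone for no effect and ferristatin control at 100 nM for full effect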
NadD block – inhibitors of S. aureus NadD, primary screen, biochemical, colorimetric, uHTS. purified NadD enzyme, colorimetric absorbance read-out. inhibition, % at 20 µM. actives 0.78% (n = 360,000); in the data active = inhibition above about 26%
PP1 inh – PP1-alpha phosphatase inhibitors, primary screen, counter-screen for PP5 inhibitor project, biochemical, fluorescence, OMFP substrate, single point | actives 0.9% (n = 320,000) | Serine/threonine-protein phosphatase PP1-alpha catalytic subunit (Homo sapiens), P62136 | inhibition, % at 6.7 µM | purified PP1alpha;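 active = inhibition above the mean inhibition of all tested compounds plus 3 SD, computed separately for each screening campaign, cut at about 15% in these data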
PP1 confirm – PP1 phosphatase inhibitors, confirmation, biochemical, fluorescence, OMFP substrate, triplicate; shares compounds with PP1 inh; purified PP1alpha; inhibition, % at 6.7 µM; actives 52% (n = 1,900);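 active = mean PP1 inhibition above a set limit taken from the earlier primary screen, cut at about 15% in these data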
PP5 inh counter – PP5 phosphatase inhibition by PP1 hits, confirmation, counter-screen for PP1 inhibitor project, biochemical, fluorescence, triplicate; shares compounds with PP1 inh; purified PP5c, OMFP fluorescence; inhibition, % at 6.7 µM; actives 4% (n = 1,900);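 active = mean PP5 inhibition over triplicate wells above about 9.5% taken from the earlier PP1 screen, limit read from the data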
An asterisk follows results filed as active; x = not tested or not shown. In the library only some 2.7% were active in any assay of this set; here they are far more common.

SMILES	Rpn11 inh	CSN deneddyl inh	HNF4A DNA FP	TPT1 inh	NadD block	PP1 inh	PP1 confirm	PP5 inh counter
C=CCn1c(SCC(=O)Nc2sccc2C#N)nc2sc(C)c(C)c2c1=O	7	4	5	2	8	27*	31*	-1
COc1ccc(CC(=O)Nc2c3c(nn2-c2ccccc2C)CS(=O)C3)cc1 (centres undefined)	-6	-2	-4	-5	1	22*	1	-1
CC(C)Nc1nc(NC(C)C)nc(Oc2ccc(=O)n(C)n2)n1	-1	5	2	-4	7	0	x	x
O=C(Cc1ccc(S(=O)(=O)N2CCOCC2)s1)N(Cc1ccccc1)c1ccccc1	0	2	3	0	-8	58*	4	-2
Cc1ccc(CNC(=O)C2CCN(C(=O)Nc3ccc(C)cc3)CC2)cc1	10	6	-1	x	-1	x	x	x
O=C(O)c1cccc2c1C(=O)c1ccc(N3CCCC3)cc1S2(=O)=O	39	16	32	x	-2	-2	x	x
COc1cc2c(-c3ccc4cc[nH]c4c3)c(-c3ccc(C#N)cc3)oc(=O)c2cc1OC	8	-1	3	x	26	9	x	x
CCc1nnc(NC(=O)CCc2ccccc2OC)s1	-1	-4	-1	-6	0	0	x	x
CCN(CC)CCN(C(=O)c1ccc2c(c1)CCCC2)c1nc2cc(OC)c(OC)cc2s1	-1	-2	2	-2	-1	24*	-3	2
O=C(COc1ccc2c3c(c(=O)oc2c1)CCCC3)N1C[C@H]2C[C@@H](C1)c1cccc(=O)n1C2	-5	-4	2	-4	7	30*	30*	-7
Cc1ccccc1-n1nc(C(=O)O)cc1-c1ccccc1	5	5	-3	1	2	36*	33*	-5
O=C(OCC1OC(n2ncc(=O)[nH]c2=O)C(OC(=O)c2ccccc2)C1OC(=O)c1ccccc1)c1ccccc1 (centres undefined)	15	7	8	0	1	24*	22*	4
CCOc1cccc(/C=C/c2ccc3cccc(O)c3n2)c1OC	8	-2	3	2	3	21*	15*	-2
CC1C(=O)CC(c2ccccc2)NC1c1ccccc1 (centres undefined)	1	2	1	6	8	0	x	x
COc1cnc(-c2ccccn2)nc1Sc1cccc(Cl)c1	4	-6	-4	0	18	33*	50*	-1
OC(c1cc(Cl)cc(Cl)c1)c1ncc(-c2ccccc2F)[nH]1 (centres undefined)	-1	3	3	x	-7	x	x	x
NC(=O)c1cc(S(=O)(=O)NCCc2ccc(Cl)cc2)cs1	-2	1	-2	-1	-3	1	x	x
CN1C(=O)/C(=C/c2cn(CC(=O)NCc3ccco3)c3ccccc23)NC1=S	x	x	x	20	x	2	x	x
CCn1cc(C(=O)NCc2ccc(OC)cc2)c(=O)c2ccc(C)nc21	7	3	2	4	1	2	x	x
CCN(CC)c1ccc(C=Nc2ccc(C)cc2)c(O)c1	8	2	-2	2	-5	2	x	x
CCCCCc1c2c(cc(O)c1C(=O)O)OC(=O)c1c(cc(OC)cc1C(=O)CCCC)O2	11	20	4	-2	1	25*	28*	2
C=CCn1c(SCC(=O)Nc2ccc(C(=O)O)cc2)nc2sc(C)c(C)c2c1=O	0	1	3	x	-1	-1	x	x
O=C(CSc1ccc2nnc(-c3ccc(Cl)cc3)n2n1)N1CCCc2ccccc21	-4	-1	3	3	4	24*	13	-6
CN1CCN(C(c2ccccn2)c2cc(Cl)c3cccnc3c2O)CC1 (centres undefined)	17	1	4	1	-1	72*	59*	6
Cn1c(=O)c(C(=O)NNC(=O)c2ccccc2F)c(O)c2ccccc21	-1	6	-3	0	-7	18*	6	-4
SMILES	Rpn11 inh	CSN deneddyl inh	HNF4A DNA FP	TPT1 inh	NadD block	PP1 inh	PP1 confirm	PP5 inh counter
COc1ccc(C=Nc2ccc3[nH]ncc3c2)c(O)c1	1	-5	3	-1	-1	-2	x	x
CCNC(=S)NNC(=O)c1cc(-c2ccc(OC)cc2)nc2ccccc12	3	-8	4	1	2	-3	x	x
O=C(NCc1ccccc1)C1CCC(=O)N(CCN2CCOCC2)C1 (centres undefined)	-3	-6	2	-6	6	-3	x	x
COc1cc(OC)cc(-c2c(-c3cccs3)c3cc(-c4ccc5c(c4)OCCO5)ccc3n2C)c1	38	6	18	x	18	2	x	x
Cc1ccc(C(C)C)c(OCc2ccc(C(=O)N/N=C/c3ccc(O)cc3O)cc2)c1	10	-8	-2	0	14	26*	34*	-2
COc1ccc(NC(=O)c2ccc(CNc3c(NC4CCCCC4)c(=O)c3=O)cc2)c(OC)c1	-4	6	2	0	10	21*	19*	-1
Cc1cc(/C=C\c2ccc3cc(N(C)C)ccc3[n+]2C)c(C)n1-c1ccccc1	82*	80	28	-18	74*	34*	8	4
Cc1cc[n+](-c2nc3ccccc3nc2C(=C=[N-])C#N)cc1	31	35	26	20	5	-1	x	x
COc1cnc(-c2ccccn2)nc1Sc1ccc(C)cc1	5	-7	-3	-1	7	48*	51*	-2
